Peptide text beside a SMILES is read from it. * marks the point of attachment. Cbz = O=C(OCc1ccccc1)*; CH2F = FC*
Key:
[1] = biological target: T1, recombinant human caspase-3 (Homo sapiens, UniProt P42574); assay: Caspase-3-mediated macrocyclization in vitro, HPLC assay; type: biochemical; conditions: probe 25 μM, caspase-3 4.9 × 10^−3 U/ml, 37 °C
T1 sequence (P42574 29-175 limits assumed): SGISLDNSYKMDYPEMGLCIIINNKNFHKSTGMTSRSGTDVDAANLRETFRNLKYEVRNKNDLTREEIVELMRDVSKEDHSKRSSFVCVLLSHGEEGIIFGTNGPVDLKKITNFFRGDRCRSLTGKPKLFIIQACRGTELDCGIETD
T1 sequence (P42574 176-277 limits assumed): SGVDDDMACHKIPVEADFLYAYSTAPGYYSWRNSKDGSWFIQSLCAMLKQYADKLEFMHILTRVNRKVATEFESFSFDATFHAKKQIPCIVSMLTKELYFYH

[2] = system: lysate of apoptotic HeLa cells; assay: HPLC analysis of C-SNAF reaction in apoptotic cell lysate; type: cell-based, human; conditions: C-SNAF 5 μM, overnight, 37 °C
[3] = system: lysate of apoptotic MDA-MB-231 cells; assay: as above; type: cell-based, human; conditions: C-SNAF 5 μM, overnight, 37 °C
[4] = system: subcutaneous HeLa tumors in female nude mice; assay: In vivo fluorescence imaging of DOX-induced tumor apoptosis; set-up: species or system mouse
Outline: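 HeLa s.c. xenografts in female nu/nu mice given DOX 8 mg/kg or saline i.v. every 4 days, three times. Two days after the last dose, probe (5 nmol in saline) given i.v. and imaging started immediately: hyperspectral imager, 635±25 nm excitation, 675 nm long-pass emission, 670–900 nm collected. Cy5.5 unmixed from autofluorescence; tumor ROI intensity expressed as percent difference from saline group. Same animals also imaged after a single DOX dose.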

[5] = Stability in mouse serum by HPLC; type: in vitro ADME
DOX-treated HeLa cells = assay: Epifluorescence microscopy of DOX-treated HeLa cells; type: cell-based, human; conditions: for cell labeling efficiency: 24 h, HeLa
[6] = system: STS-induced apoptotic HeLa cells; assay: Epifluorescence microscopy of STS-treated HeLa cells; type: cell-based, human; conditions: for cell labeling efficiency: then C-SNAF 2 µM 24 h, HeLa
[7] = system: STS-induced apoptotic HeLa cells; assay: Flow cytometry of STS-induced apoptotic HeLa cells labelled with probe; type: cell-based, human
Outline: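 HeLa cells made apoptotic with staurosporine, or left viable, then incubated with probe (2 μM), with or without Z-VAD-fmk pretreatment (50 μM). Co-stained with a fluorescent caspase inhibitor (FLICA) as the apoptosis marker. Flow cytometry gated into four quadrants by FLICA and Cy5.5 positivity; Cy5.5 fluorescence compared between apoptotic and viable cells.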

[8] = Blood circulation and biodistribution in healthy nude mice; type: in vivo, mouse; conditions: 5 nmol i.v.
HeLa tumor lysates = assay: HPLC analysis of C-SNAF reaction in tumor lysates; type: in vivo, mouse; conditions: C-SNAF 5 μM, 24 h incubation with tumor lysate, 675 nm
[9] = system: caspase-3/7 activity in HeLa tumor lysates; assay: Caspase-Glo 3/7 assay in tumor lysates; type: in vivo, mouse; conditions: 3X DOX 8 mg/kg i.v., Caspase-Glo 3/7, n = 4
HeLa tumor xenograft = assay: Chemotherapy mouse model, tumor size; type: in vivo
Outline: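 Female nu/nu mice, 6 weeks old, given 2 million HeLa cells s.c. in the shoulders in 50% Matrigel/supplemented DMEM. Tumors grown to 0.7–0.9 cm on one aspect (about 10–15 days), then given DOX 8 mg/kg or saline i.v. every 4 days, three times. Body weight and caliper width/length recorded every other day; volume = (length × width²)/2.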

CCSSC[C@@H](NC(=O)[C@H](CC(=O)O)NC(=O)[C@@H](NC(=O)[C@H](CCC(=O)O)NC(=O)[C@H](CC(=O)O)NC(C)=O)C(C)C)C(=O)N[C@@H](CCCCNC(=O)CCCCCN1C(=CC=CC=CC2=[N+](CC)c3ccc4c(S(=O)(=O)[O-])cc(S(=O)(=O)O)cc4c3C2(C)C)C(C)(C)c2c1ccc1c(S(=O)(=O)O)cc(S(=O)(=O)O)cc21)C(=O)Nc1ccc2nc(C3=N[C@@H](C(=O)NCCCOc4ccc5nc(C#N)ccc5c4)CS3)sc2c1 [C-SNAF]
conversion to C-SNAF-cycl after 6 h [1]: nearly completely converted to C-SNAF-cycl | conversion of C-SNAF to C-SNAF-cycl [2]: more than 90% | conversion of C-SNAF to C-SNAF-cycl [3]: more than 90% | increase in tumor fluorescence signal, DOX-treated compared to saline-treated mice ([4]; 5 nmol i.v., 3X DOX 8 mg/kg, by 4 h, n = 5): 1.6 fold | time of maximum tumor fluorescence after administration ([4]; 5 nmol i.v., n = 5): 1 h | tumor fluorescence relative to saline-treated mice ([4]; after single dose of DOX (1X DOX), 2 h after C-SNAF, n = 4): moderate increase in tumor fluorescence | tumor fluorescence relative to saline and 1X DOX ([4]; after third round of DOX, same animals, n = 4): significant fluorescence enhancement | half-life [5]: > 6 h | cell labeling efficiency (DOX-treated HeLa cells; DOX 1 μM co-incubated with C-SNAF 2 µM): 9% | cell labeling efficiency (DOX-treated HeLa cells; DOX 5 μM co-incubated with C-SNAF 2 µM): 92% | enhancement in cell labeling efficiency (DOX-treated HeLa cells; DOX 1 to 5 μM): approximately 10 fold | cell labeling efficiency ([6]; STS 0.5 μM 4 h): 23% | cell labeling efficiency ([6]; STS 2 μM 4 h): 90% | enhancement in cell labeling efficiency ([6]; STS 0.5 to 2 μM): approximately 4 fold | labeling of apoptotic cells (fluorescence microscopy, words) ([6]; probe 2 µM, 24 h, STS-treated HeLa cells): Efficient labeling | uptake in untreated viable HeLa cells ([7]; probe 2 μM, 24 h, Cy5.5 fluorescence): low uptake | increase in Cy5.5 fluorescence of FLICA-positive apoptotic cells relative to viable cells ([7]; probe 2 μM, 24 h, STS 2 μM 4 h, HeLa): ~13 fold | time of nearly complete elimination from the body [8]: ≤ 12 h | blood half-life ([8]; Cy5.5 fluorescence of blood, n = 5): 1.0 ± 0.45 h | amount of C-SNAF-cycl in DOX-treated relative to saline-treated tumor lysates (HPLC) (HeLa tumor lysates): significantly greater amount of C-SNAF-cycl

COc1cccc2c1C(=O)c1c(O)c3c(c(O)c1C2=O)C[C@@](O)(C(=O)CO)C[C@@H]3O[C@H]1C[C@H](N)[C@H](O)[C@H](C)O1 [DOX, doxorubicin]
increase in caspase-3/7 activity, DOX-treated relative to saline-treated tumors [9]: 1.9 fold | tumor size change (HeLa tumor xenograft; following 1X DOX 8 mg/kg i.v.): no significant size difference | tumor size change (HeLa tumor xenograft; following the third round of DOX 8 mg/kg i.v.): significant size reduction

COC(=O)C[C@H](NC(=O)[C@H](C)NC(=O)[C@@H](NC(=O)OCc1ccccc1)C(C)C)C(=O)CF [Z-VAD-fmk, reference compound] (Cbz-Val-Ala-Asp(OMe)-CH2F)
effect of caspase inhibitor on labeling by C-SNAF ([7]; Z-VAD-fmk 50 μM, 30 min before C-SNAF 2 μM, STS-treated HeLa): abrogated

— PMC4031611 (Nature chemistry, 2014)
